{"data": "Results pooled from the literature", "organism": "Staphylococcus aureus", "effect on": "microbial growth", "note": "Protocols differ between the studies behind these lines."}
{"Compound": "CC(=O)O[C@H]1C[C@@]2(C)[C@@H](C[C@@H](O)[C@H]3[C@@]4(C)CC[C@@H](O)[C@@H](C)[C@@H]4CC[C@@]32C)/C1=C(\\CCC=C(C)C)C(=O)O", "strain": "ATCCBAA1721", "MIC": "8 µg/mL"}
{"Compound": "CN[C@H](CC(C)C)C(=O)N[C@H]1C(=O)N[C@@H](CC(N)=O)C(=O)N[C@H]2C(=O)N[C@H]3C(=O)N[C@H](C(=O)N[C@H](C(=O)O)c4cc(O)cc(O)c4-c4cc3ccc4O)[C@H](O)c3ccc(c(Cl)c3)Oc3cc2cc(c3O[C@@H]2O[C@H](CO)[C@@H](O)[C@H](O)[C@H]2O[C@H]2C[C@](C)(N)[C@H](O)[C@H](C)O2)Oc2ccc(cc2Cl)[C@H]1O", "strain": "147", "setting": "clinical isolate", "MIC": "0.59 µM"}
{"Compound": "CC1(C)S[C@@H]2[C@H](NC(=O)[C@H](N)c3ccccc3)C(=O)N2[C@H]1C(=O)O", "strain": "USA300", "MIC": "64 µg/mL"}
{"Compound": "Cc1onc(-c2ccccc2)c1C(=O)N[C@@H]1C(=O)N2[C@@H]1SC(C)(C)[C@@H]2C(=O)O", "method": "broth dilution", "strain": "MRSA", "MIC": "32 µg/mL"}
{"Compound": "COC(=O)c1cc(-c2cccc(NC(=O)Nc3cccc(Br)c3)c2)on1", "method": "broth dilution", "strain": "ATCC29213", "MIC": "> 64 µg/mL"}
{"Compound": "CC1(C)CC[C@]2(C(=O)O)CC[C@]3(C)C(=CC[C@@H]4[C@@]5(C)CC[C@H](O)C(C)(C)[C@@H]5CC[C@]43C)[C@@H]2C1", "strain": "83254", "MIC": "64 µg/mL"}
{"Compound": "Cc1ccccc1-n1c(Cn2cnc3c(N)ncnc32)nc2cccc(C)c2c1=O", "strain": "NCTC8325", "MIC": "> 30 µM"}
{"Compound": "c1ccc2c(-c3nc4ccccc4[nH]3)c3ccccc3cc2c1", "method": "broth dilution", "strain": "ATCC43300 MRSA", "setting": "drug-resistant strain", "MIC": "64 µg/mL"}
{"Compound": "COC(=O)c1cc(-c2cccc(NC(=S)Nc3ccc(C#N)cc3)c2)on1", "method": "broth dilution", "strain": "ATCC29213", "MIC": "> 64 µg/mL"}
{"Compound": "Cc1ccc2nc(-c3ccncc3)[nH]c2c1", "method": "broth dilution", "strain": "ATCC43300 MRSA", "setting": "drug-resistant strain", "MIC": "128 µg/mL"}
{"Compound": "COC(=O)c1cccc(Oc2ccc(NC(=O)Nc3ccc(Cl)c(C(F)(F)F)c3)cc2)c1", "strain": "NCTC8325", "MIC": "0.5 µM"}
{"Compound": "CCOc1ccc(-c2nc3ccccc3[nH]2)cc1", "method": "broth dilution", "strain": "ATCC43300 MRSA", "setting": "drug-resistant strain", "MIC": "512 µg/mL"}
{"Compound": "CCCCCCCC(=O)NP(=O)(O)O", "strain": "ATCC33591 MRSA", "setting": "drug-resistant strain", "MIC": "> 200 µg/mL"}
{"Compound": "COc1cccc(OC)c1C(=O)N[C@@H]1C(=O)N2[C@@H]1SC(C)(C)[C@@H]2C(=O)O", "strain": "ATCCBAA1720", "setting": "drug-resistant strain, clinical isolate", "MIC": "> 64 µg/mL"}
{"Compound": "COc1ccc(-c2nc3ccc(C)cc3[nH]2)cc1OC", "method": "broth dilution", "strain": "ATCC43300 MRSA", "setting": "drug-resistant strain", "MIC": "256 µg/mL"}
{"Compound": "CCCCCCCCCCCCCCCC(=O)CP(=O)(O)O", "strain": "ATCC33591 MRSA", "setting": "drug-resistant strain", "MIC": "100 µg/mL"}
{"Compound": "O=[N+]([O-])c1ccc(-c2nc3ccccc3[nH]2)cc1", "method": "broth dilution", "strain": "ATCC43300 MRSA", "setting": "drug-resistant strain", "MIC": "256 µg/mL"}
{"Compound": "COC(=O)c1cc(-c2cccc(NC(=S)Nc3cccc(Cl)c3)c2)on1", "method": "broth dilution", "strain": "ATCC29213", "MIC": "> 64 µg/mL"}
{"Compound": "Cc1ccc2nc(-c3ccc(Cl)c(Cl)c3)n(Cc3ccccc3)c2c1", "method": "broth dilution", "strain": "ATCC43300 MRSA", "setting": "drug-resistant strain", "MIC": "32 µg/mL"}
{"Compound": "CN[C@H](CC(C)C)C(=O)N[C@H]1C(=O)N[C@@H](CC(N)=O)C(=O)N[C@H]2C(=O)N[C@H]3C(=O)N[C@H](C(=O)N[C@H](C(=O)O)c4cc(O)cc(O)c4-c4cc3ccc4O)[C@H](O)c3ccc(c(Cl)c3)Oc3cc2cc(c3O[C@@H]2O[C@H](CO)[C@@H](O)[C@H](O)[C@H]2O[C@H]2C[C@](C)(N)[C@H](O)[C@H](C)O2)Oc2ccc(cc2Cl)[C@H]1O", "strain": "BAA2312", "setting": "drug-resistant strain", "MIC": "0.78 µg/mL"}
